Screens (PubChem)
Hits are enriched below; roughly 1.2% of the tested compounds scored in any of these assays.
CRFR2-BP ag = agonists of human CRF-binding protein/CRF-R2 receptor complex. HEK293 CRF-R2/CRF-BP, calcium dye fluorescence (FLIPR); percent of saturating CRF peptide response. activation, % at 13.2 µM. actives 0.46% (n = 350,000). AID 588473;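 active = activation of at least 50%, plus an integration ratio under a set limit after plate pattern correction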;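 also: plate controls were neutral control wells without compound for no effect and CRF at EC100 for full effect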
Tn7 DDE FP = inhibitors of Tn7 peptide binding to human fibrin DD(E); P02675; FP displacement of FITC-Tn7 peptide from fibrin DD(E); 0% = median of compound wells per plate; inhibition, % at 8.3 µM; actives 0.13% (n = 370,000);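 active = inhibition above the mean of compounds falling within the control limits plus 3 SD of them, cut at about 14% in these data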;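 also: 0% = plate median of compound wells and 100% = 10 µM Aha-Tn7 peptide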
Target sequence (P02675 whole entry, looked up): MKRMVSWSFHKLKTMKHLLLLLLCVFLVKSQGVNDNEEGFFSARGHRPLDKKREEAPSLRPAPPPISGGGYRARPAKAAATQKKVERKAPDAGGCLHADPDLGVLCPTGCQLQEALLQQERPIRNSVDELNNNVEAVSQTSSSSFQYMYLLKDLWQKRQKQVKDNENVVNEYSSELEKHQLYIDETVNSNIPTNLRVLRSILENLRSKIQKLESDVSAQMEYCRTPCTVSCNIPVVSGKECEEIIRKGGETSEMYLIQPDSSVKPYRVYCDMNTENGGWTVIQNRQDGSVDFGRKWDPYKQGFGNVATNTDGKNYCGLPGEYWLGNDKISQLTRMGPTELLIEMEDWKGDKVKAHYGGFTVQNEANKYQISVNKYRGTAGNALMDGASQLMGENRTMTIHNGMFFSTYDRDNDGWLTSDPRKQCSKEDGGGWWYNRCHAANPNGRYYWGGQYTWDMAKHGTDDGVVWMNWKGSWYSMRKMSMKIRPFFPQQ
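Test system – human fibrin DD(E) · Times – 10 min preincubation, 3 h with tracer, room temperature · Detection – fluorescence polarization of the labelled Tn7 tracer · Measure – percent inhibition normalized to high-control wells · Benchmarks – high control wells with 10 µM unlabelled Aha-Tn7 peptide (full inhibition) · Repeats – singlicate testing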
Tn6 DDE FP = inhibitors of Tn6 peptide binding to human fibrin DD(E). Fibrin DD(E) TRITC-Tn6 fluorescence polarization displacement. inhibition, % at 8.3 µM. actives 0.21% (n = 370,000). AID 720509;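 active = inhibition above a per-campaign cutoff: mean of compounds within control limits plus 3 SD, cut at about 15% in these data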;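 also: 0% = median of all compound wells on the plate and 100% = blocking peptide control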
CRFR2-BP antag = blocks CRF-induced signaling of the CRF-BP/CRF-R2 complex. HEK293 CRF-R2/CRF-BP, CRF-induced calcium fluorescence. inhibition, % at 11.8 µM. actives 0.59% (n = 350,000);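 active = inhibition of the ligand-induced calcium signal above about 50% at the single tested concentration, limit read from the data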
Active calls of the source: *; · = no result shown.

SMILES	CRFR2-BP ag	Tn7 DDE FP	Tn6 DDE FP	CRFR2-BP antag
Cc1ccc(CCNC(=O)C2CCC(=O)N2C2CCCC2)cc1 (stereo not drawn)	-0.6	-1.8	-8.9	62.5*
COc1ccc(OC)c(-c2nnc(SCC(=O)N3CCCC3)o2)c1	1.2	-0.2	-6.9	-5.5
O=C(CSc1ncc(-c2ccc(F)cc2)n1Cc1ccco1)Nc1nccs1	-0.9	-2.5	-1.0	-20.2
CCc1cc2c(nc1CC)CCCN2S(=O)(=O)c1ccccc1	·	-8.9	-2.2	·
COCCn1c(C)cc(C2=NNC(=Nc3ccc(OC)cc3)SC2)c1C	0.9	·	·	31.6
NS(=O)(=O)c1ccc(N/N=C/c2ccc(C(=O)O)cc2)c([N+](=O)[O-])c1	-1.6	-5.8	5.4	-8.4
C=CCN(CC#Cc1ccc(C(F)(F)F)cc1)Cc1ccc(OC)cc1OC	·	4.4	0.8	·
CN(C)c1ccc(/C=C/c2ccncc2)cc1	173.0*	-3.4	-0.1	-196.6
COc1ccc(N2CCN(CCCNC(=O)CN3CCN(Cc4ccccc4C)C3=O)CC2)cc1	5.7	3.4	0.4	56.2*
COc1ccc(C(=O)CCC(=O)Nc2ccc(N3CCN(C)CC3)cc2)cc1OC	-0.6	-1.2	2.4	-6.4
CCN1/C(=C/c2ccc3cc(C)ccc3[n+]2CC)Sc2ccccc21	154.7*	-45.5	-15.5	-108.6
Cc1cc(C)nc(SCCC(=O)Nc2ccccc2C)n1	0.0	-1.4	-3.3	74.6*
CCOc1ccc(C(=O)c2cccs2)cc1	-0.8	8.7	-0.1	50.8*
O=S(=O)(NC1CCCCC1N1CCOCC1)c1ccc(Cl)cc1 (stereo not drawn)	132.6*	-5.9	-9.2	-130.7
COc1ccccc1C1C(C(=O)c2sc(C)nc2C)=C(O)C(=O)N1CCN1CCOCC1 (stereo not drawn)	-1.6	-0.5	-6.9	94.3*
C#CCN1CC(N(C)CCOC(=O)c2cc(C)cc(C)c2)CS1(=O)=O (stereo not drawn)	·	1.9	-1.2	·
COc1ccc2nc3ccccc3nc2c1NC(=O)c1ccc(Cl)cc1Cl	178.2*	8.3	1.4	-150.2
Cc1cc(C)cc(C(=O)Nc2cccnc2Cl)c1	1.7	-5.9	-4.2	68.0*
Cc1onc(-c2ccccc2)c1C(=O)NNC(=S)NC(=O)c1ccc(Br)cc1	150.3*	-6.2	3.6	-39.4
COc1ccccc1N1CCN(c2ncc(C(=O)N3CCN(c4cccc(Cl)c4)CC3)c3ccccc23)CC1	114.6*	5.8	6.4	-289.9
O=C(Cn1cnc2c(oc3ccccc32)c1=O)NCc1ccccc1	0.4	4.3	1.1	35.2
COc1ccc(C(=O)N2CCN(c3nc4cc(C)cc(C)c4cc3C#N)CC2)cc1	1.2	6.7	2.3	19.7
CN(C(=O)CCS(=O)(=O)c1ccc2c(c1)oc(=O)n2C)C1CCCCC1	-1.0	2.9	3.8	68.4*
CN(C)S(=O)(=O)c1ccc(C(=O)OCC(=O)Nc2ccc(OC(F)F)cc2)cc1	3.4	-2.0	5.0	96.0*
O=C(NC1(C(F)(F)F)C(=O)Nc2c1c(=O)[nH]c(=O)n2Cc1ccccc1)c1ccc(Cl)cc1Cl (stereo not drawn)	0.5	6.9	1.3	7.2
SMILES	CRFR2-BP ag	Tn7 DDE FP	Tn6 DDE FP	CRFR2-BP antag
Cc1cc(C(=O)CN2C(=O)NC(C)(CC(C)C)C2=O)c(C)n1-c1ccc2c(c1)OCO2 (stereo not drawn)	-2.7	-4.0	-6.3	80.4*
O=C1S/C(=C/c2ccc(N3CCOCC3)o2)C(=O)N1Cc1ccc(F)cc1	114.3*	-5.5	3.9	-132.1
Cc1ccc(C(=O)N/C(=C\c2cn(C)c3ccccc23)C(=O)NCCCN2CCOCC2)cc1	0.0	-1.4	-1.3	100.7*
COc1ccc2cc(C(=O)N/N=C/c3sc4ccccc4c3O)ccc2c1	166.3*	-44.3	-10.3	-179.4
O=C(C1CCCN1C(=O)c1cccs1)N1CCN(S(=O)(=O)c2ccc(F)cc2)CC1 (stereo not drawn)	-1.2	3.3	7.0	4.5
CC(=O)Nc1ccc(C2NC(=O)CCC2[N+](=O)[O-])cc1 (stereo not drawn)	-1.3	1.8	2.9	13.4
Cc1ccc(NC(=O)Cc2nnc(SCC(=O)Nc3nncs3)n2C)c(C)c1	-0.6	3.8	-1.6	1.4
CC1=CC(C)(C(Cl)(Cl)Cl)C(C)=CC1=NO (stereo not drawn)	0.1	4.0	0.0	56.6*
COc1ccc(C(=O)/C=C/c2ccc(N(C)C)cc2)c(OC)c1	102.6*	-30.8	-7.8	-55.5
COc1ccc(-c2cc3nc(C)cc(N4CCN(C(=O)c5cccnc5)CC4)n3n2)cc1	3.9	-2.9	-7.1	16.1
FC(F)(F)c1ccc(NCCc2ccccc2)nc1	-2.1	8.5	-5.4	2.2
CCCCNC(=O)CCc1nc2cccnc2n1Cc1ccc(OC)cc1	-2.3	-2.2	-6.9	69.0*
O=C(/C=C/[C@H]1O[C@@H](n2cnc3c(NC(=O)c4ccccc4)ncnc32)[C@H](O)[C@@H]1O)NCCc1ccc(F)cc1	·	-3.4	-1.4	·
CCOc1ccc(CNC(=O)CCC(=O)N2Cc3cccc(OC)c3Oc3ncccc32)cc1	-0.9	1.9	6.5	52.1*
CC(C)(C)c1ccc(S(=O)(=O)N2CCC(c3cn4ccccc4n3)CC2)cc1	·	-10.7	4.7	·
COc1ccc(C2CC(=O)C(c3ccc(C)cc3)=CN2Cc2ccccc2)cc1 (stereo not drawn)	·	7.2	-3.9	·
C=CCN1C(=O)/C(=C2/Sc3ccccc3N2CC)SC1=S	11.1	3.5	6.4	-9.9
CCCCOCCCNC(=O)C[C@H]1C[C@@]2(C(=O)OC)C(=C[C@H](C(C)(C)C)O[C@@H]2C)N(Cc2ccc(Cl)cc2Cl)C1=O	·	0.8	-3.8	·
CCNC(=S)NNC(=O)c1cccn(Cc2ccc(Cl)cc2Cl)c1=O	60.9*	-4.6	-0.9	-86.9
COc1ccc(C2c3c(-c4ccccc4O)n[nH]c3C(=O)N2Cc2ccco2)cc1 (stereo not drawn)	-3.3	-3.2	-12.2	135.8*
COc1cc(/C=C(\C#N)c2nc3ccccc3o2)ccc1O	155.4*	-26.4	-7.0	-96.6
O=C1CC(c2ccccc2)c2cc(O)ccc2O1 (stereo not drawn)	-1.1	-4.0	8.8	-5.7
N#Cc1ccc(S(=O)(=O)N2CCN(C(=O)[C@@H]3CCCN3C(=O)c3cccs3)CC2)cc1	-0.2	-3.9	-3.2	78.9*
CC1CCc2c(C(=O)NCc3ccccn3)csc2C1 (stereo not drawn)	-1.2	5.5	-1.1	-2.4
Cc1ccc(N=Cc2sc(O)c3ccccc23)c(C)c1	20.6	5.2	-1.9	-58.5
Clc1ccc(-[n+]2c(-c3cccc(Br)c3)[nH]c3nc4ccccc4nc32)cc1	1.5	1.8	-7.3	-15.6
